In ChEMBL document CHEMBL4257545, “Synthesis of novel perillyl-dihydropyrimidinone hybrids designed for antiproliferative activity” (Medchemcomm, 2018):
Active and inactive are the calls of the source. The rule behind the calls is not given here.

What was measured:
HaCaT = test: Cytotoxicity against human HaCaT cells assessed as cell growth inhibition after 48 hrs by sulforhodamine B assay; assay type: cell-based
Outline: (§1)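 Human tumour lines and HaCaT normal keratinocytes in 96-well plates, exposed to compound in DMSO/RPMI (final DMSO 0.2%) for 48 h at 37 °C, 5% CO2. Cells were fixed with 50% trichloroacetic acid at time zero and after treatment. Protein was stained with sulforhodamine B and read at 540 nm. TGI (total growth inhibition) was derived by non-linear regression from triplicate runs.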

HT-29 [1] = test: Antiproliferative activity against human HT-29 cells assessed as cell growth inhibition after 48 hrs by sulforhodamine B assay; assay type: functional; details: HT-29, 48 h; outline: as §1
MCF7 [2] = test: Antiproliferative activity against human MCF7 cells assessed as cell growth inhibition after 48 hrs by sulforhodamine B assay; assay type: functional; details: MCF7, 48 h; outline: as §1
OVCAR-3 [3] = test: Antiproliferative activity against human OVCAR3 cells assessed as cell growth inhibition after 48 hrs by sulforhodamine B assay; assay type: functional; details: OVCAR-3, 48 h; outline: as §1
PC-3 [4] = test: Antiproliferative activity against human PC3 cells assessed as cell growth inhibition after 48 hrs by sulforhodamine B assay; assay type: functional; details: PC-3, 48 h; outline: as §1
UACC-62 [5] = test: Antiproliferative activity against human UACC62 cells assessed as cell growth inhibition after 48 hrs by sulforhodamine B assay; assay type: functional; details: UACC-62, 48 h; outline: as §1
NCI/ADR-RES [6] = test: Antiproliferative activity against human NCI/ADR-RES cells assessed as cell growth inhibition after 48 hrs by sulforhodamine B assay; assay type: functional; outline: as §1
NCI-H460 = test: Antiproliferative activity against human NCI-H460 cells assessed as cell growth inhibition after 48 hrs by sulforhodamine B assay; assay type: functional; details: NCI-H460, 48 h; outline: as §1
786-0 [7] = test: Antiproliferative activity against human 786-0 cells assessed as cell growth inhibition after 48 hrs by sulforhodamine B assay; assay type: functional; details: 786-0, 48 h; outline: as §1
U-251 = test: Antiproliferative activity against human U251 cells assessed as cell growth inhibition after 48 hrs by sulforhodamine B assay; assay type: functional; details: U-251, 48 h; outline: as §1
[8] = Selectivity index, ratio of TGI for human HaCaT cells to TGI for human U251 cells; assay type: toxicity; details: HaCaT cells and U251 cells, read-out: Selectivity Index
HT-29 [9] = test: Antiproliferative activity against human HT-29 cells at 25 uM after 48 hrs by sulforhodamine B assay; assay type: functional, cell-based
Outline: (§2)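 Growth-inhibition profile of each tumour line at a single compound concentration of 25 μM. Cells were treated in DMSO/RPMI (final DMSO 0.2%) for 48 h at 37 °C, 5% CO2. Cells were fixed with 50% TCA before and after exposure. Cellular protein was quantified by sulforhodamine B staining at 540 nm.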

NCI/ADR-RES [10] = test: Antiproliferative activity against human NCI/ADR-RES cells at 25 uM after 48 hrs by sulforhodamine B assay; assay type: functional, cell-based; outline: as §2
MCF7 [11] = test: Antiproliferative activity against human MCF7 cells at 25 uM after 48 hrs by sulforhodamine B assay; assay type: functional, cell-based; outline: as §2
786-0 [12] = test: Antiproliferative activity against human 786-0 cells at 25 uM after 48 hrs by sulforhodamine B assay; assay type: functional, cell-based; outline: as §2
OVCAR-3 [13] = test: Antiproliferative activity against human OVCAR3 cells at 25 uM after 48 hrs by sulforhodamine B assay; assay type: functional, cell-based; outline: as §2
UACC-62 [14] = test: Antiproliferative activity against human UACC62 cells at 25 uM after 48 hrs by sulforhodamine B assay; assay type: functional, cell-based; outline: as §2
PC-3 [15] = test: Antiproliferative activity against human PC3 cells at 25 uM after 48 hrs by sulforhodamine B assay; assay type: functional, cell-based; outline: as §2

Row | Structure (SMILES) | TGI (HaCaT) | TGI (HT-29 [1]) | TGI (MCF7 [2]) | TGI (OVCAR-3 [3]) | TGI (PC-3 [4]) | TGI (UACC-62 [5]) | TGI (NCI/ADR-RES [6]) | TGI (NCI-H460) | TGI (786-0 [7]) | TGI (U-251) | selectivity ratio [8] | Activity (HT-29 [9]) | Activity (NCI/ADR-RES [10]) | Activity (MCF7 [11]) | Activity (786-0 [12]) | Activity (OVCAR-3 [13]) | Activity (UACC-62 [14]) | Activity (PC-3 [15])
1 | C=C(C)[C@@H]1CC=C(Cn2cc(COc3ccc(C4NC(=O)NC(C)=C4C(=O)OCC)cc3OC)nn2)CC1 (some centres not stated) | 75.76 µM | > 100 µM | 82.5 µM | 53.8 µM | 54.4 µM | 26.7 µM | > 100 µM | > 100 µM | 87.3 µM | 11.3 µM | – | – | – | – | – | – | – | –
2 | C=C(C)[C@@H]1CC=C(Cn2cc(COc3cc(C4NC(=O)NC5=C4C(=O)CC(C)(C)C5)ccc3OC)nn2)CC1 (some centres not stated) | 451.02 µM | > 100 µM | 44.8 µM | > 100 µM | 79.9 µM | 62 µM | > 100 µM | > 100 µM | > 100 µM | 8.28 µM | 54.5 | – | – | – | – | – | – | –
3 | C=C(C)[C@@H]1CC=C(Cn2cc(COc3ccc(C4NC(=O)NC5=C4C(=O)CC(C)(C)C5)cc3)nn2)CC1 (some centres not stated) | 436.18 µM | > 100 µM | > 100 µM | 29.3 µM | 24 µM | 29.9 µM | > 100 µM | > 100 µM | 53.2 µM | 6.61 µM | 66 | – | – | – | – | – | – | –
4 | COc1cccc2c1C(=O)c1c(O)c3c(c(O)c1C2=O)C[C@@](O)(C(=O)CO)C[C@@H]3O[C@H]1C[C@H](N)[C@H](O)[C@H](C)O1 [DOXORUBICIN] | 1.47 µM | 0.88 µM | 0.99 µM | 0.04 µM | 15.7 µM | 1.66 µM | 0.78 µM | 0.46 µM | 0.02 µM | 0.09 µM | – | – | – | – | – | – | – | –
5 | C=C(C)[C@@H]1CC=C(Cn2cc(COc3cc(C4NC(=O)NC(C)=C4C(C)=O)ccc3OC)nn2)CC1 (some centres not stated) | 486.19 µM | 96 µM | > 100 µM | > 100 µM | > 100 µM | > 100 µM | 84.9 µM | > 100 µM | > 100 µM | > 100 µM | – | – | – | – | – | – | – | –
6 | C=C(C)[C@@H]1CC=C(Cn2cc(COc3cccc(C4NC(=O)NC(C)=C4C(C)=O)c3)nn2)CC1 (some centres not stated) | 115.66 µM | 86.2 µM | 43 µM | 13.3 µM | 49.8 µM | 31.6 µM | > 100 µM | > 100 µM | 44.1 µM | 30.5 µM | – | – | – | – | – | – | – | –
7 | C=C(C)[C@@H]1CC=C(Cn2cc(COc3ccccc3C3NC(=O)NC(C)=C3C(C)=O)nn2)CC1 (some centres not stated) | 29.51 µM | 79.5 µM | 68.7 µM | 34.3 µM | 62 µM | 34.2 µM | > 100 µM | 83.1 µM | 80.3 µM | 30.2 µM | – | – | – | – | – | – | – | –
8 | C=C(C)[C@@H]1CC=C(Cn2cc(COc3ccc(C4NC(=O)NC(C)=C4C(C)=O)cc3OC)nn2)CC1 (some centres not stated) | 147.92 µM | 95 µM | 53.3 µM | 48 µM | 85.7 µM | 3.83 µM | 80.2 µM | > 100 µM | 88.1 µM | 77.9 µM | – | – | – | – | – | – | – | –
9 | C=C(C)[C@@H]1CC=C(Cn2cc(COc3cc(C4NC(=O)NC(C)=C4C(=O)OCC)ccc3OC)nn2)CC1 (some centres not stated) | 79.75 µM | > 100 µM | > 100 µM | 13.5 µM | > 100 µM | 37.8 µM | > 100 µM | > 100 µM | > 100 µM | 98.1 µM | – | – | – | – | – | – | – | –
10 | C=C(C)[C@@H]1CC=C(Cn2cc(COc3ccccc3C3NC(=O)NC(C)=C3C(=O)OCC)nn2)CC1 (some centres not stated) | 294.37 µM | > 100 µM | > 100 µM | 81.2 µM | > 100 µM | > 100 µM | > 100 µM | > 100 µM | > 100 µM | > 100 µM | – | – | – | – | – | – | – | –
11 | CCOC(=O)C1=C(C)NC(=O)NC1c1cccc(O)c1 (configuration not stated) | – | – | – | – | – | – | – | – | – | – | – | Active | Active | Active | Active | Active | Active | Active
12 | C=C(C)[C@@H]1CC=C(Cn2cc(COc3ccccc3C3NC(=O)NC4=C3C(=O)CC(C)(C)C4)nn2)CC1 (some centres not stated) | 78.72 µM | 28.9 µM | 45 µM | 11.8 µM | 21.7 µM | 26.5 µM | > 100 µM | 38.7 µM | 26.7 µM | 27 µM | – | – | – | – | – | – | – | –
13 | C=C(C)[C@@H]1CC=C(Cn2cc(COc3ccc(C4NC(=O)NC(C)=C4C(C)=O)cc3)nn2)CC1 (some centres not stated) | 44.47 µM | 62.6 µM | 29 µM | 32.6 µM | 49.3 µM | 20.5 µM | > 100 µM | 78.2 µM | 23.3 µM | 20 µM | – | – | – | – | – | – | – | –
14 | C=C(C)[C@@H]1CC=C(Cn2cc(COc3cccc(C4NC(=O)NC5=C4C(=O)CC(C)(C)C5)c3)nn2)CC1 (some centres not stated) | 36.44 µM | 49 µM | 31 µM | > 100 µM | 21.9 µM | 20.9 µM | > 100 µM | 51.6 µM | > 100 µM | 26 µM | – | – | – | – | – | – | – | –
15 | C=C(C)[C@@H]1CC=C(Cn2cc(COc3ccc(C4NC(=O)NC(C)=C4C(=O)OCC)cc3)nn2)CC1 (some centres not stated) | 165.69 µM | 77.1 µM | 43.1 µM | 6.9 µM | 92.2 µM | 19.2 µM | > 100 µM | > 100 µM | 97.1 µM | 12.4 µM | – | – | – | – | – | – | – | –
16 | C=C(C)[C@@H]1CC=C(Cn2cc(COc3cccc(C4NC(=O)NC(C)=C4C(=O)OCC)c3)nn2)CC1 (some centres not stated) | 507.82 µM | 73.4 µM | 42.5 µM | 18.4 µM | > 100 µM | 22.9 µM | > 100 µM | > 100 µM | 39.7 µM | 12.2 µM | 41.7 | – | – | – | – | – | – | –
17 | C=C(C)[C@@H]1CC=C(Cn2cc(COc3ccc(C4NC(=O)NC5=C4C(=O)CC(C)(C)C5)cc3OC)nn2)CC1 (some centres not stated) | 71.34 µM | > 100 µM | 91.9 µM | 95 µM | > 100 µM | 86.2 µM | > 100 µM | > 100 µM | > 100 µM | 44 µM | – | – | – | – | – | – | – | –
18 | CCOC(=O)C1=C(C)NC(=S)NC1c1cccc(O)c1 (configuration not stated) | – | – | – | – | – | – | – | – | – | – | – | Active | Active | Active | Active | Active | Active | Active
